Laboratory results published in ChEMBL document CHEMBL5512642, “Novel triterpenoid pyrones, phthalimides and phthalates are selectively cytotoxic in CCRF-CEM cancer cells - Synthesis, potency, and mitochondrial mechanism of action” (Eur J Med Chem, 2024).
Activity calls are given as the source filed them. No cut-off for these calls is given here.

Experiments:
CCRF-CEM [1] = test: Induction of apoptosis in human CCRF-CEM cells assessed as viable cells at 5 time IC50 incubated for 24 hrs by Annexin V and propidium iodide staining based flow cytometry analysis (reference value: 98%); format: functional
[2] = Stability in human plasma assessed as compound remaining measured 15 mins by RF-MS analysis; format: ADME, cell-free; settings: read-out: Stability
Outline: (§1)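 Compounds incubated in human plasma in vitro for up to 2 h. Percent remaining sampled at 15, 30, 60 and 120 min. Run in triplicate.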

CCRF-CEM [3] = test: Induction of apoptosis in human CCRF-CEM cells assessed as early apoptotic cells at 1 time IC50 incubated for 24 hrs by Annexin V and propidium iodide staining based flow cytometry analysis (reference value: 1.4%); format: functional
CCRF-CEM [4] = test: Induction of apoptosis in human CCRF-CEM cells assessed as reduction in Bcl-2 expression at 5 time of IC50 incubated for 24 hrs by Western blot analysis; format: functional, cell-based
Outline: (§2)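 Lysate 20 µg protein per lane on SDS-PAGE, transferred to nitrocellulose, blocked in 5% BSA/TBS-Tween. Probed overnight at 4 °C with anti-caspase-3, Bcl-2, Bcl-XL, β-actin, then HRP secondary 1 h. ECL chemiluminescence detection.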

[5] = Stability in human plasma assessed as compound remaining measured 30 mins by RF-MS analysis; format: ADME, cell-free; settings: read-out: Stability; outline: as §1
CCRF-CEM [6] = test: Induction of apoptosis in human CCRF-CEM cells assessed as reduction in Bcl-XL expression at 5 time of IC50 incubated for 24 hrs by Western blot analysis; format: functional, cell-based; outline: as §2
[7] = Efflux ratio of apparent permeability across basolateral to apical side over apical to basolateral side in MDCK-MDR1 cells; format: ADME, cell-based, Canis lupus familiaris; settings: dog
Outline: (§3)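 Caco-2 and MDCK-MDR1 monolayers; transport measured in both directions, apical→basolateral and basolateral→apical. Efflux ratio taken from the two directions; ER > 2 counted as active efflux. Compound recovery reported. Cell-based permeability runs done in duplicate.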

[8] = Metabolic stability in human liver microsomes assessed as compound remaining at measured at 30 mins in presence of NADPH by RF-MS analysis; format: ADME, Microsome; settings: read-out: Stability
Outline: (§4)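 Human liver microsomes with NADPH cofactor to assess phase I oxidation. Compound remaining sampled at 15, 30 and 60 min; intrinsic clearance derived and categorized. Run in triplicate.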

CEM-DNR = test: Cytotoxicity against human CEM-DNR cells assessed as reduction in cell viability incubated for 72 hrs by MTS assay; format: functional, cell-based
[9] = Stability in human plasma assessed as compound remaining measured 60 mins by RF-MS analysis; format: ADME, cell-free; settings: read-out: Stability; outline: as §1
[10] = Cytotoxicity against human MRC5 cells assessed as reduction in cell viability incubated for 72 hrs by MTS assay; format: toxicity, cell-based
[11] = Cytotoxicity against human K562-Tax cells assessed as reduction in cell viability incubated for 72 hrs by MTS assay; format: functional, cell-based
[12] = Metabolic stability in human liver microsomes assessed as compound remaining at measured at 15 mins in presence of NADPH by RF-MS analysis; format: ADME, Microsome; settings: read-out: Stability; outline: as §4
CCRF-CEM [13] = test: Induction of apoptosis in human CCRF-CEM cells assessed as late apoptotic cells at 1 time IC50 incubated for 24 hrs by Annexin V and propidium iodide staining based flow cytometry analysis (reference value: 0.5%); format: functional
CCRF-CEM [14] = test: Induction of mitochondrial membrane potential loss in human CCRF-CEM cells assessed as cells with depolarized mitochondria (P2 gate) by measuring green fluorescence intensity at 1 time IC50 incubated for 24 hrs by JC-1 staining based flow cytometry (reference value: 2.1%)
[15] = Apparent permeability of the compound across apical to basolateral side in human Caco-2 cells assessed as compound recovery; format: ADME, cell-based; settings: read-out: Activity; outline: as §3
HCT 116 TP53(-/-) = test: Cytotoxicity against human HCT116-p53-null cells assessed as reduction in cell viability incubated for 72 hrs by MTS assay; format: functional, cell-based
CCRF-CEM [16] = test: Cytotoxicity against human CCRF-CEM cells assessed as reduction in cell viability incubated for 72 hrs by MTS assay; format: functional, cell-based
[17] = Apparent permeability of the compound in MDCK-MDR1 cells at 10 uM incubated for 1 hr by RF-MS analysis; format: ADME, cell-based, Canis lupus familiaris; settings: dog; outline: as §3
[18] = Plasma protein binding in human assessed as fraction bound at 10 uM by rapid equilibrium dialysis based RF-MS analysis; format: ADME, cell-free; settings: read-out: PPB (converted)
Outline: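 Human plasma protein binding measured by equilibrium dialysis and reported as percent fraction bound. Run in triplicate.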

[19] = Apparent permeability of the compound across apical to basolateral side in MDCK-MDR1 cells assessed as compound recovery at 10 uM incubated for 1 hr by RF-MS analysis; format: ADME, cell-based, Canis lupus familiaris; settings: dog, read-out: Activity; outline: as §3
CCRF-CEM [20] = test: Induction of apoptosis in human CCRF-CEM cells assessed as viable cells at 1 time IC50 incubated for 24 hrs by Annexin V and propidium iodide staining based flow cytometry analysis (reference value: 98%); format: functional
HCT-116 = test: Cytotoxicity against human HCT-116 cells assessed as reduction in cell viability incubated for 72 hrs by MTS assay; format: functional, cell-based; settings: HCT-116, 72 h
CCRF-CEM [21] = test: Induction of apoptosis in human CCRF-CEM cells assessed as necrotic cells at 1 time IC50 incubated for 24 hrs by Annexin V and propidium iodide staining based flow cytometry analysis (reference value: 0.1%); format: functional
[22] = Metabolic stability in human liver microsomes assessed as compound remaining at measured at 60 mins in presence of NADPH by RF-MS analysis; format: ADME, Microsome; settings: read-out: Stability; outline: as §4
CCRF-CEM [23] = test: Induction of apoptosis in human CCRF-CEM cells assessed as early apoptotic cells at 5 time IC50 incubated for 24 hrs by Annexin V and propidium iodide staining based flow cytometry analysis (reference value: 1.4%); format: functional
CCRF-CEM [24] = test: Induction of apoptosis in human CCRF-CEM cells assessed as necrotic cells at 5 time IC50 incubated for 24 hrs by Annexin V and propidium iodide staining based flow cytometry analysis (reference value: 0.; format: functional
CCRF-CEM [25] = test: Antiproliferative activity against human CCRF-CEM cells assessed as inhibition of RNA synthesis at 5 time of IC50 by BrdU incorporation assay; format: functional, cell-based; settings: in the assay text read “BrU incorporation assay” for “BrdU incorporation assay”
Outline: (§5)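 Mitotic fraction scored with the pH3 Ser10 marker and DNA synthesis with BrdU incorporation. For transcription, cells received a short BrU pulse after the 24 h pre-incubation. Read by flow cytometry against untreated cells.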

K562 = test: Cytotoxicity against human K562 cells assessed as reduction in cell viability incubated for 72 hrs by MTS assay; format: functional, cell-based; settings: K562, 72 h
[26] = Efflux ratio of apparent permeability across basolateral to apical side over apical to basolateral side in human Caco-2 cells; format: ADME, cell-based; outline: as §3
[27] = Cytotoxicity against human BJ cells assessed as reduction in cell viability incubated for 72 hrs by MTS assay; format: toxicity, cell-based
[28] = Stability in human plasma assessed as compound remaining measured 120 mins by RF-MS analysis; format: ADME, cell-free; settings: read-out: Stability; outline: as §1
CCRF-CEM [29] = test: Antimitotic activity against human CCRF-CEM cells assessed as decrease in cell division at 5 times of IC50; format: functional, cell-based; outline: as §5
[30] = Apparent permeability of the compound in human Caco-2 cells; format: ADME, cell-based; outline: as §3
A549 = test: Cytotoxicity against human A549 cells assessed as reduction in cell viability incubated for 72 hrs by MTS assay; format: functional, cell-based; settings: A549, 72 h
U2OS = test: Cytotoxicity against human U2OS cells assessed as reduction in cell viability incubated for 72 hrs by MTS assay; format: functional, cell-based
CCRF-CEM [31] = test: Antiproliferative activity against human CCRF-CEM cells assessed as reduction cell population at 1 time of IC50 by BrdU incorporation assay; format: functional, cell-based; outline: as §5
CCRF-CEM [32] = test: Induction of apoptosis in human CCRF-CEM cells assessed as late apoptotic cells at 5 time IC50 incubated for 24 hrs by Annexin V and propidium iodide staining based flow cytometry analysis (reference value: 0.5%); format: functional
CCRF-CEM [33] = test: Induction of mitochondrial membrane potential loss in human CCRF-CEM cells assessed as cells with depolarized mitochondria (P2 gate) by measuring green fluorescence intensity at 5 time IC50 incubated for 24 hrs by JC-1 staining based flow cytometry (reference value: 2.1%)
CCRF-CEM [34] = test: Induction of apoptosis in human CCRF-CEM cells assessed as reduction in caspase-3 expression at 5 time of IC50 incubated for 24 hrs by Western blot analysis; format: functional, cell-based; outline: as §2

In the case of `CC(C)[C@@H]1CC[C@]2(C(=O)O)CC[C@]3(C)[C@H](CC[C@@H]4[C@@]5(C)CC6=C(C7C(=O)N(c8ccccc8)C(=O)C7C=C6C(F)(F)F)C(C)(C)[C@@H]5CC[C@]43C)[C@@H]12` (stereo partly drawn), the Activity (CCRF-CEM [1]) is reported as 90.3%, the remaining at 0.25 h [2] is reported as 99.2% and the Activity (CCRF-CEM [3]) is reported as 4.7%. For the same compound, the Activity (CCRF-CEM [4]) was “Active”, the remaining at 0.5 h [5] was 102% and the Activity (CCRF-CEM [6]) was “Active”. For the same compound, the efflux ratio [7] was 71.8, the remaining at 0.5 h [8] was 92% and the IC50 (CEM-DNR) was > 50 µM. For the same compound, the remaining at 1 h [9] was 96.7%, the IC50 at 72 h [10] was 28 µM and the IC50 [11] was > 50 µM. For the same compound, the remaining at 0.25 h [12] was 92%, the Activity (CCRF-CEM [13]) was 2.9% and the Activity (CCRF-CEM [14]) was 2.2%. For the same compound, the recovery [15] was 84.2%, the IC50 (HCT 116 TP53(-/-)) was 28 µM and the IC50 (CCRF-CEM [16]) was 4.5 µM. The Papp at 1 h, 10 µM [17] was 0.05 ×10⁻⁶ cm/s, the fraction unbound at 10 µM [18] was 0.403 and the recovery at 1 h, 10 µM [19] was 86%. It also gave an Activity (CCRF-CEM [20]) of 92.4%, an IC50 (HCT-116) of 29 µM and an Activity (CCRF-CEM [21]) of 0%. The remaining at 1 h [22] was 56%, the Activity (CCRF-CEM [23]) was 5.2% and the Activity (CCRF-CEM [24]) was 0%. For the same compound, the Activity (CCRF-CEM [25]) was “Active”, the IC50 (K562) was 30 µM and the efflux ratio [26] was 63.5. The IC50 at 72 h [27] was 25 µM, the remaining at 2 h [28] was 89% and the Activity (CCRF-CEM [29]) was “inactive”. It also gave a Papp [30] of 0.09 ×10⁻⁶ cm/s, an IC50 (A549) of 18 µM and an IC50 (U2OS) of 4.8 µM. For the same compound, the Activity (CCRF-CEM [31]) was “Active”, the Activity (CCRF-CEM [32]) was 4.5% and the Activity (CCRF-CEM [33]) was 6.7%.

Compound `C=C(C)[C@@H]1CC[C@]2(C(=O)O)CC[C@]3(C)[C@H](CC[C@@H]4[C@@]5(C)Cc6c(C(F)(F)F)cc(=O)oc6C(C)(C)[C@@H]5CC[C@]43C)[C@@H]12` has an Activity (CCRF-CEM [1]) of 51.2%, a remaining at 0.25 h [2] of 99.9% and an Activity (CCRF-CEM [3]) of 5.3%. The Activity (CCRF-CEM [4]) was “Active”, the remaining at 0.5 h [5] was 99.2% and the Activity (CCRF-CEM [6]) was “Active”. For the same compound, the efflux ratio [7] was 26, the remaining at 0.5 h [8] was 86% and the IC50 (CEM-DNR) was 7.8 µM. It also gave a remaining at 1 h [9] of 102%, an IC50 at 72 h [10] of 28 µM and an IC50 [11] of 10 µM. For the same compound, the remaining at 0.25 h [12] was 100%, the Activity (CCRF-CEM [13]) was 3.7% and the Activity (CCRF-CEM [14]) was 4.4%. For the same compound, the recovery [15] was 104%, the IC50 (HCT 116 TP53(-/-)) was 15 µM and the IC50 (CCRF-CEM [16]) was 4 µM. For the same compound, the Papp at 1 h, 10 µM [17] was 0.14 ×10⁻⁶ cm/s, the fraction unbound at 10 µM [18] was 0.135 and the recovery at 1 h, 10 µM [19] was 70.7%. For the same compound, the Activity (CCRF-CEM [20]) was 90.9%, the IC50 (HCT-116) was 13 µM and the Activity (CCRF-CEM [21]) was 0.1%. It also gave a remaining at 1 h [22] of 70%, an Activity (CCRF-CEM [23]) of 17.3% and an Activity (CCRF-CEM [24]) of 0%. The Activity (CCRF-CEM [25]) was “Active”, the Activity (CCRF-CEM [34]) was “Active” and the IC50 (K562) was 22 µM. For the same compound, the efflux ratio [26] was 28.4, the IC50 at 72 h [27] was > 50 µM and the remaining at 2 h [28] was 93.6%. For the same compound, the Activity (CCRF-CEM [29]) was “Active”, the Papp [30] was 0.04 ×10⁻⁶ cm/s and the IC50 (A549) was 16 µM. For the same compound, the IC50 (U2OS) was 18 µM, the Activity (CCRF-CEM [32]) was 31.5% and the Activity (CCRF-CEM [33]) was 30.2%.
